Calls of active or inactive are those of the source. The rule behind the calls is not given here.
Test system: Quadruplex DNA
Test: Binding affinity to human c-Kit1 G-quadruplex DNA at 0.6 uM after 5 mins in presence of KCl by fluorescence spectroscopic method
Format: nucleic-acid assay
Procedure, shortened: (§1)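 Fluorescence titration at 25 °C with 0.6 µM ligand in 10 mM Tris-HCl pH 7.4, 100 mM KCl, 0.1 mM EDTA. Preformed G4 DNA was added stepwise, with 5 min incubation before each spectrum. Excitation 330 nm; emission 350–550 nm, slit 5 nm.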

SMILES | Activity
CN1CCN(CCCCn2c3ccc(-c4nc5cc(N6CCN(CCO)CC6)ccc5[nH]4)cc3c3cc(-c4nc5cc(N6CCN(CCO)CC6)ccc5[nH]4)ccc32)CC1 | Active

Test system: Quadruplex DNA
Test: Binding affinity to human c-Myc G-quadruplex DNA at 0.6 uM after 5 mins in presence of KCl by fluorescence spectroscopic method
Format: nucleic-acid assay
Procedure, shortened: as §1

SMILES | Activity
CN1CCN(CCCCn2c3ccc(-c4nc5cc(N6CCN(CCO)CC6)ccc5[nH]4)cc3c3cc(-c4nc5cc(N6CCN(CCO)CC6)ccc5[nH]4)ccc32)CC1 | Active

Test system: Quadruplex DNA
Test: Binding affinity to human telomeric G-quadruplex DNA at 0.6 uM after 5 mins in presence of KCl by fluorescence spectroscopic method
Format: nucleic-acid assay
Procedure, shortened: as §1

SMILES | Activity
CN1CCN(CCCCn2c3ccc(-c4nc5cc(N6CCN(CCO)CC6)ccc5[nH]4)cc3c3cc(-c4nc5cc(N6CCN(CCO)CC6)ccc5[nH]4)ccc32)CC1 | Active

Test system: Quadruplex DNA
Test: Binding affinity to human Bcl2 G-quadruplex DNA at 0.6 uM after 5 mins in presence of KCl by fluorescence spectroscopic method
Format: nucleic-acid assay
Procedure, shortened: as §1

SMILES | Activity
CN1CCN(CCCCn2c3ccc(-c4nc5cc(N6CCN(CCO)CC6)ccc5[nH]4)cc3c3cc(-c4nc5cc(N6CCN(CCO)CC6)ccc5[nH]4)ccc32)CC1 | Active

Test system: Quadruplex DNA
Test: Binding affinity to human c-Kit2 G-quadruplex DNA at 0.6 uM after 5 mins in presence of KCl by fluorescence spectroscopic method
Format: nucleic-acid assay
Procedure, shortened: as §1

SMILES | Activity
CN1CCN(CCCCn2c3ccc(-c4nc5cc(N6CCN(CCO)CC6)ccc5[nH]4)cc3c3cc(-c4nc5cc(N6CCN(CCO)CC6)ccc5[nH]4)ccc32)CC1 | Active

Test system: Quadruplex DNA
Test: Binding affinity to human VEGF G-quadruplex DNA at 0.6 uM after 5 mins in presence of KCl by fluorescence spectroscopic method
Format: nucleic-acid assay
Procedure, shortened: as §1

SMILES | Activity
CN1CCN(CCCCn2c3ccc(-c4nc5cc(N6CCN(CCO)CC6)ccc5[nH]4)cc3c3cc(-c4nc5cc(N6CCN(CCO)CC6)ccc5[nH]4)ccc32)CC1 | Active

Test system: Quadruplex DNA
Test: Induction of conformational changes in human telomeric G-quadruplex DNA assessed as inversion from potassium ion stabilized hybrid type mixed parallel/antiparallel G-quadruplex to stable telomere parallel-stranded G-quadruplex after 5 mins in presence of KCl by CD spectroscopic method
Format: nucleic-acid assay
Procedure, shortened: (§2)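 CD spectra of 5 µM G4 DNA in 10 mM Tris-HCl pH 7.4, 100 mM KCl, 0.1 mM EDTA, with or without ligand. Mixtures were heated 95 °C for 5 min and slowly cooled to room temperature. Recorded 200–400 nm at 25 °C, 100 nm/min, 2 s response, 1 cm cell; average of three scans.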

SMILES | Activity
CN1CCN(CCCCn2c3ccc(-c4nc5cc(N6CCN(CCO)CC6)ccc5[nH]4)cc3c3cc(-c4nc5cc(N6CCN(CCO)CC6)ccc5[nH]4)ccc32)CC1 | Active

Test system: Quadruplex DNA
Test: Induction of conformational changes in human Bcl2 G-quadruplex DNA assessed as inversion from potassium ion stabilized hybrid type mixed parallel/antiparallel G-quadruplex to stable telomere parallel-stranded G-quadruplex after 5 mins in presence of KCl by CD spectroscopic method
Format: nucleic-acid assay
Procedure, shortened: as §2

SMILES | Activity
CN1CCN(CCCCn2c3ccc(-c4nc5cc(N6CCN(CCO)CC6)ccc5[nH]4)cc3c3cc(-c4nc5cc(N6CCN(CCO)CC6)ccc5[nH]4)ccc32)CC1 | Active

Test system: Quadruplex DNA
Test: Binding affinity to human c-Myc G-quadruplex DNA assessed as stabilization of parallel stranded topology after 5 mins in presence of KCl by CD spectroscopic method
Format: nucleic-acid assay
Procedure, shortened: as §2

SMILES | Activity
CN1CCN(CCCCn2c3ccc(-c4nc5cc(N6CCN(CCO)CC6)ccc5[nH]4)cc3c3cc(-c4nc5cc(N6CCN(CCO)CC6)ccc5[nH]4)ccc32)CC1 | Active

Test system: Quadruplex DNA
Test: Binding affinity to human c-Kit1 G-quadruplex DNA assessed as stabilization of parallel stranded topology after 5 mins in presence of KCl by CD spectroscopic method
Format: nucleic-acid assay
Procedure, shortened: as §2

SMILES | Activity
CN1CCN(CCCCn2c3ccc(-c4nc5cc(N6CCN(CCO)CC6)ccc5[nH]4)cc3c3cc(-c4nc5cc(N6CCN(CCO)CC6)ccc5[nH]4)ccc32)CC1 | Active

Test system: Quadruplex DNA
Test: Binding affinity to human c-Kit2 G-quadruplex DNA assessed as stabilization of parallel stranded topology after 5 mins in presence of KCl by CD spectroscopic method
Format: nucleic-acid assay
Procedure, shortened: as §2

SMILES | Activity
CN1CCN(CCCCn2c3ccc(-c4nc5cc(N6CCN(CCO)CC6)ccc5[nH]4)cc3c3cc(-c4nc5cc(N6CCN(CCO)CC6)ccc5[nH]4)ccc32)CC1 | Active

Test system: Quadruplex DNA
Test: Binding affinity to human VEGF G-quadruplex DNA assessed as stabilization of parallel stranded topology after 5 mins in presence of KCl by CD spectroscopic method
Format: nucleic-acid assay
Procedure, shortened: as §2

SMILES | Activity
CN1CCN(CCCCn2c3ccc(-c4nc5cc(N6CCN(CCO)CC6)ccc5[nH]4)cc3c3cc(-c4nc5cc(N6CCN(CCO)CC6)ccc5[nH]4)ccc32)CC1 | Active

Biological target: Quadruplex DNA
Test: Displacement of thiazole orange from human telomeric G-quadruplex DNA after 5 mins in presence of KCl by fluorescence assay
Format: nucleic-acid assay
Procedure, shortened: (§3)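 Thiazole orange displacement from a G4 DNA–TO complex (1 µM TO + 0.5 µM G4 DNA) in 10 mM Tris-HCl pH 7.4, 100 mM KCl, 0.1 mM EDTA. Ligand was added in increasing steps, with 5 min incubation each. Fluorescence read at ex 501/em 531 nm; % displacement = 100 − (Ft/F0 × 100). DC50 is the ligand concentration giving 50% displacement, read from plots; average of two independent experiments.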

SMILES | DC50 [nM]
CN1CCN(CCCCn2c3ccc(-c4nc5cc(N6CCN(CCO)CC6)ccc5[nH]4)cc3c3cc(-c4nc5cc(N6CCN(CCO)CC6)ccc5[nH]4)ccc32)CC1 | 1150

Biological target: Quadruplex DNA
Test: Displacement of thiazole orange from human c-Myc G-quadruplex DNA after 5 mins in presence of KCl by fluorescence assay
Format: nucleic-acid assay
Procedure, shortened: as §3

SMILES | DC50 [nM]
CN1CCN(CCCCn2c3ccc(-c4nc5cc(N6CCN(CCO)CC6)ccc5[nH]4)cc3c3cc(-c4nc5cc(N6CCN(CCO)CC6)ccc5[nH]4)ccc32)CC1 | 980

Biological target: Quadruplex DNA
Test: Displacement of thiazole orange from human Bcl2 G-quadruplex DNA after 5 mins in presence of KCl by fluorescence assay
Format: nucleic-acid assay
Procedure, shortened: as §3

SMILES | DC50 [nM]
CN1CCN(CCCCn2c3ccc(-c4nc5cc(N6CCN(CCO)CC6)ccc5[nH]4)cc3c3cc(-c4nc5cc(N6CCN(CCO)CC6)ccc5[nH]4)ccc32)CC1 | 1440

Biological target: Quadruplex DNA
Test: Displacement of thiazole orange from human c-Kit1 G-quadruplex DNA after 5 mins in presence of KCl by fluorescence assay
Format: nucleic-acid assay
Procedure, shortened: as §3

SMILES | DC50 [nM]
CN1CCN(CCCCn2c3ccc(-c4nc5cc(N6CCN(CCO)CC6)ccc5[nH]4)cc3c3cc(-c4nc5cc(N6CCN(CCO)CC6)ccc5[nH]4)ccc32)CC1 | 880

Biological target: Quadruplex DNA
Test: Displacement of thiazole orange from human c-Kit2 G-quadruplex DNA after 5 mins in presence of KCl by fluorescence assay
Format: nucleic-acid assay
Procedure, shortened: as §3

SMILES | DC50 [nM]
CN1CCN(CCCCn2c3ccc(-c4nc5cc(N6CCN(CCO)CC6)ccc5[nH]4)cc3c3cc(-c4nc5cc(N6CCN(CCO)CC6)ccc5[nH]4)ccc32)CC1 | 660

Biological target: Quadruplex DNA
Test: Displacement of thiazole orange from human VEGF G-quadruplex DNA after 5 mins in presence of KCl by fluorescence assay
Format: nucleic-acid assay
Procedure, shortened: as §3

SMILES | DC50 [nM]
CN1CCN(CCCCn2c3ccc(-c4nc5cc(N6CCN(CCO)CC6)ccc5[nH]4)cc3c3cc(-c4nc5cc(N6CCN(CCO)CC6)ccc5[nH]4)ccc32)CC1 | 750

Test system: Calf thymus DNA
Test: Displacement of thiazole orange from calf thymus duplex DNA after 5 mins in presence of KCl by fluorescence assay
Format: nucleic-acid assay, Bos taurus

SMILES | DC50 [nM]
CN1CCN(CCCCn2c3ccc(-c4nc5cc(N6CCN(CCO)CC6)ccc5[nH]4)cc3c3cc(-c4nc5cc(N6CCN(CCO)CC6)ccc5[nH]4)ccc32)CC1 | 6490

Test system: Quadruplex DNA
Test: Binding affinity to human telomeric G-quadruplex DNA assessed as change in melting temperature in presence of KCl by CD spectroscopic method
Format: nucleic-acid assay
Procedure, shortened: (§4)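 CD melting of 5 µM G4 DNA in 10 mM Tris-HCl pH 7.4, 25 mM KCl, 0.1 mM EDTA. Ligand was present during folding (heating, slow cooling). Spectra 200–400 nm over 20–96 °C in 2 °C steps, buffer blank subtracted. Tm was taken from normalized ellipticity at the positive maximum (262 nm for promoter G4s). ΔTm = ligand-bound minus DNA alone; average of two independent experiments.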

SMILES | ΔTm [°C]
CN1CCN(CCCCn2c3ccc(-c4nc5cc(N6CCN(CCO)CC6)ccc5[nH]4)cc3c3cc(-c4nc5cc(N6CCN(CCO)CC6)ccc5[nH]4)ccc32)CC1 | 21.2

Test system: Quadruplex DNA
Test: Binding affinity to human c-Myc G-quadruplex DNA assessed as change in melting temperature in presence of KCl by CD spectroscopic method
Format: nucleic-acid assay
Procedure, shortened: as §4

SMILES | ΔTm [°C]
CN1CCN(CCCCn2c3ccc(-c4nc5cc(N6CCN(CCO)CC6)ccc5[nH]4)cc3c3cc(-c4nc5cc(N6CCN(CCO)CC6)ccc5[nH]4)ccc32)CC1 | 8.86

Test system: Quadruplex DNA
Test: Binding affinity to human Bcl2 G-quadruplex DNA assessed as change in melting temperature in presence of KCl by CD spectroscopic method
Format: nucleic-acid assay
Procedure, shortened: as §4

SMILES | ΔTm [°C]
CN1CCN(CCCCn2c3ccc(-c4nc5cc(N6CCN(CCO)CC6)ccc5[nH]4)cc3c3cc(-c4nc5cc(N6CCN(CCO)CC6)ccc5[nH]4)ccc32)CC1 | 9.5

Test system: Quadruplex DNA
Test: Binding affinity to human c-Kit1 G-quadruplex DNA assessed as change in melting temperature in presence of KCl by CD spectroscopic method
Format: nucleic-acid assay
Procedure, shortened: as §4

SMILES | ΔTm [°C]
CN1CCN(CCCCn2c3ccc(-c4nc5cc(N6CCN(CCO)CC6)ccc5[nH]4)cc3c3cc(-c4nc5cc(N6CCN(CCO)CC6)ccc5[nH]4)ccc32)CC1 | 25.9

Test system: Quadruplex DNA
Test: Binding affinity to human c-Kit2 G-quadruplex DNA assessed as change in melting temperature in presence of KCl by CD spectroscopic method
Format: nucleic-acid assay
Procedure, shortened: as §4

SMILES | ΔTm [°C]
CN1CCN(CCCCn2c3ccc(-c4nc5cc(N6CCN(CCO)CC6)ccc5[nH]4)cc3c3cc(-c4nc5cc(N6CCN(CCO)CC6)ccc5[nH]4)ccc32)CC1 | 22

Test system: Quadruplex DNA
Test: Binding affinity to human VEGF G-quadruplex DNA assessed as change in melting temperature in presence of KCl by CD spectroscopic method
Format: nucleic-acid assay
Procedure, shortened: as §4

SMILES | ΔTm [°C]
CN1CCN(CCCCn2c3ccc(-c4nc5cc(N6CCN(CCO)CC6)ccc5[nH]4)cc3c3cc(-c4nc5cc(N6CCN(CCO)CC6)ccc5[nH]4)ccc32)CC1 | 14.2

— ChEMBL document CHEMBL4196021, “Targeting G-quadruplex DNA structures in the telomere and oncogene promoter regions by benzimidazole‒carbazole ligands” (Eur J Med Chem, 2018)
